For data set [1], the system named is U-87 MG human glioblastoma cells. Put plainly: WST-1 antiproliferative assay in U-87 MG cells. The data set is classed as cell-based. The conditions noted are these: for IC50: read-out: IC50 according to WST-1 results; for % viability value at the highest concentration: WST-1, highest concentration (500 µM). The gist of the method:
(§1)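 U-87 MG glioblastoma cells or BJ foreskin fibroblasts were seeded at 3 × 10^3 per well and left 24 h. Test compound, freshly diluted in medium, was applied at 0.97–500 µM (ten concentrations) for 24 or 48 h. WST-1 reagent was added per kit and absorbance read at 540 nm. There were 7 wells per concentration and 3 independent experiments. The 0.1% DMSO control was set to 100% viability, and IC50 was derived from the % viability values.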

The subject of data set [2] is BJ human healthy fibroblast cells. The data set can be described thus: WST-1 cytotoxicity assay in BJ cells. The data set is classed as cell-based. The following applies: for IC50: read-out: IC50 according to WST-1 results. The essentials: as §1
Data set [3] deals with U-87 MG cells. Put plainly: Caspase-3 activation in flow cytometry. The data set is classed as cell-based, human. The following applies: for Caspase-3 levels compared to the control / Caspase-3-positive cells % (lower right quadrant): IC50 concentration; for Caspase-3 levels compared to the control: 48th hour; for Caspase-3-positive cells % (lower right quadrant): n = 3, mean ± SD, control 0.6 ± 0.3. The gist of the method:
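U-87 MG cells were seeded at 1 × 10^5 per well in 6-well plates and exposed for 48 h to 150 μM test compound or 45 μM comparator, with 0.1% DMSO as control. After a PBS wash, cells were fixed and permeabilised with cytofix/cytoperm for 20 min on ice, then stained with PE rabbit anti-active caspase-3 for 30 min at room temperature. Flow cytometry gave quadrant %; n = 3, mean ± SD.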

The test system of data set [4] is U-87 MG cells. The data set can be described thus: Mitochondrial membrane integrity. The data set is classed as cell-based, human. The following applies: for Increase of mitochondrial depolarization levels compared to the control: IC50 concentration, 48th hour; for JC-1-positive cells % (lower quadrant), mitochondrial depolarization: JC-1, IC50 concentration, n = 3, mean ± SD, control 12.3 ± 2.0. The essentials: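 U-87 MG cells were treated for 48 h with 150 μM test compound or 45 μM comparator, with 0.1% DMSO as control. Cells were pelleted at 1200 rpm for 5 min and incubated in JC-1 working solution for 15 min at 37°C. They were washed, resuspended in kit assay solution and read by flow cytometry. Upper-quadrant (viable) and lower-quadrant (JC-1-positive, depolarised) percentages were recorded; n = 3, mean ± SD.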

In data set [5] the test system is U-87 MG cells. Put plainly: Annexin V and Propidium iodide staining apoptosis assay in flow cytometry. The conditions noted are these: for Increase of late apoptotic effects compared to U-87 MG control group: IC50 concentration, 48th hour. Format: cell-based, human. The essentials:
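U-87 MG cells were cultured in EMEM with 10% FBS, 1% penicillin-streptomycin and 1% L-glutamine at 37°C in 5% CO2. Cells were exposed for 48 h to 150 μM test compound or 45 μM comparator, with 0.1% DMSO as control. They were detached, pelleted and washed twice in cold PBS. Annexin V/PI staining ran 20 min at room temperature in the dark, then binding buffer was added and flow cytometry was read within 30 min. Quadrant %, n = 3, mean ± SD.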

Several values for one entry are separate records, joined by “and”; a condition that tells them apart may be missing. Equal values may be shown once. Read-outs that look alike come from different tables or passages of the source.

Consider `O=P1(N(CCCl)CCCl)NCCCO1` (stereo not shown) [Cyclophosphamide, cyclophosphamide], for which the IC50 in data set [1] (Homo sapiens, U-87 MG, 24 h) was 581 µM; in data set [1] (Homo sapiens, U-87 MG, 48 h), 580 µM; in data set [2] (Homo sapiens, BJ, 24 h), 650 µM; in data set [2] (Homo sapiens, BJ, 48 h), 3970 µM. Further, in data set [2] (WST-1, especially at the 48th hour), the “Cytotoxic effect on BJ cells” value is “did not have a cytotoxic effect”.
As to `NC(=O)[C@H](CCCN=C(N)CCl)NC(=O)c1ccccc1` [Cl-amidine, chlorine-amidine], the “% viability value at the highest concentration” value in data set [1] (U-87 MG, 24 hours) came to 41.16%; in data set [1] (U-87 MG, 48 hours) it was 35.64%. The IC50 is 256 µM in data set [1] (U-87 MG cells, 24 h incubation); 150 µM in data set [1] (U-87 MG cells, 48 h incubation); 604 µM in data set [2] (BJ cells, 24 h incubation); 549 µM in data set [2] (BJ cells, 48 h incubation). In addition, the “Caspase-3 levels compared to the control” value in the data set on U-87 MG cells [3] is recorded as “did not show any difference”. Also, in the data set on U-87 MG cells [3] (48 h), the “Caspase-3-positive cells % (lower right quadrant)” value was found to be 2.8 ± 0.9%. The “Increase of mitochondrial depolarization levels compared to the control” value in the data set with U-87 MG cells [4] is listed as “approximately 4.5 times”. For the same compound, in the data set with U-87 MG cells [4] (48 h), the “JC-1-positive cells % (lower quadrant), mitochondrial depolarization” value is 54.7% and 54.7 ± 11.60%. Moreover, the “Increase of late apoptotic effects compared to U-87 MG control group” value in the data set with U-87 MG cells [5] is recorded as 2.5 times.
`O=NN(CCCl)C(=O)NCCCl` [Carmustine, carmustine]: the half-inhibitory concentration (IC50) in data set [1] (Homo sapiens, U-87 MG, 24 h) was found to be 40.6 µM; in data set [1] (Homo sapiens, U-87 MG, 48 h), 45.7 µM; in data set [2] (Homo sapiens, BJ, 24 h), 144 µM; in data set [2] (Homo sapiens, BJ, 48 h), 81.4 µM. In addition, the viability at 45.68 µM in the data set on U-87 MG cells [3] (Homo sapiens, U-87 MG, 48 h, read-out: Viable cells % (lower left quadrant)) is 96.2 ± 0.9%; in the data set on U-87 MG cells [4] (Homo sapiens, U-87 MG, 48 h, read-out: Viable cells % (upper quadrant)) it was 41.4 ± 3.8%; in the data set with U-87 MG cells [5] (Homo sapiens, U-87 MG, read-out: Viable cells % (lower left quadrant)), 57.6 ± 6.96%. Besides, the “Caspase-3 levels compared to the control” value with U-87 MG cells [3] is listed as “did not show any difference”. The “Caspase-3-positive cells % (lower right quadrant)” value in the data set with U-87 MG cells [3] (48 h) is on record as 3.8 ± 1.0%. For the same compound, the “Increase of mitochondrial depolarization levels compared to the control” value in the data set on U-87 MG cells [4] is given as ~4.7 times. Besides, the “JC-1-positive cells % (lower quadrant), mitochondrial depolarization” value with U-87 MG cells [4] (48 h) is listed as 58.6 ± 3.80%. Moreover, the “Increase of late apoptotic effects compared to U-87 MG control group” value with U-87 MG cells [5] is recorded as “approximately 3 times”.

Source of the values: publication PMC11309612 (Medicine, 2024).
